Holding throughout (type): functional
The species named for assay [1] is Cavia porcellus. Kind of assay: Cardiotonic activity was measured in guinea pig atria at 54 uM concentration; Ranking -. Put shortly: (§1)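 Isolated atria suspended at 37 °C in Tyrode's solution aerated with O2-CO2 (95:5). After at least 1 h equilibration, cumulative dose-response curves for rate and force of spontaneous contractions were built by serial additions of alkaloid in methanol, at least 10 min apart. Effects given at 54 μM; values are averages of two to six experiments.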

For assay [2], the species on record is Cavia porcellus. Kind of assay: Phosphoinositide breakdown in guinea pig brain synaptoneurosomes. Details: concentration or dose not given beside the values. In outline: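 Guinea pig cerebral cortex synaptoneurosomes (~1 mg protein per tube) were labelled 60 min at 37 °C with 1 μM [3H]inositol in Krebs-Henseleit buffer (pH 7.4). LiCl was added, and agents were added 10 min later for 90 min at 37 °C under O2-CO2. [3H]inositol 1-phosphate was isolated by anion exchange and counted. Results are percent of control, means ± SEM (n = 3) or single values at 10 μM.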

The species entered for assay [3] is Mus musculus. Kind of assay: Phosphoinositide (PI) breakdown was measured in mouse atria at 10 uM. Put shortly: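 Male mouse (20-25 g) right and left atria were prelabelled for 60 min at 37 °C in Krebs-Henseleit buffer (pH 7.4) with 1 μM [3H]inositol. LiCl (10 mM final) was added, and agents were added 15 min later at 10 μM for 30 min at 37 °C. [3H]inositol phosphates in the TCA extract were separated by anion exchange. Results are percent of control, two to four determinations ± SEM.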

Assay [4] is filed under the species Cavia porcellus. Kind of assay: Specific sodium influx was measured in guinea pig brain synaptoneurosomes at 100 uM concentration (10s of incubation).
The species entered for assay [5] is Cavia porcellus. Kind of assay: Cardiotonic activity was measured in guinea pig atria at 54 uM concentration; Ranking. In outline: as §1
The species entered for assay [6] is Cavia porcellus. Kind of assay: Cardiotonic activity was measured in guinea pig atria at 18 uM concentration; Ranking. In outline:
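Isolated spontaneously beating atria held at 37 °C in Tyrode's solution gassed with 95:5 O2-CO2, equilibrated at least 1 h. Alkaloid was added serially in methanol, at least 10 min apart, to build cumulative dose-response curves. Rate and force of spontaneous contractions were recorded. Values are averages of two to six experiments.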

Structures are written as SMILES.

As to `C[C@@H](/C=C1\CN2CCC[C@H]2[C@@](C)(O)C1)CCO`, the Activity result is on record as “Ranking -” in assay [1] and 110% in assay [2].

For the compound `CCC(O)/C(C)=C/C[C@@H](C)/C=C1\CN2CCC[C@H]2[C@@](C)(O)C1` (stereo not given in full), the Activity was 114% in assay [3], 0.72 nM (mg of protein)-1 in assay [4], “Ranking” in assay [5] and 172% in assay [2].

As for `C/C(=C\C[C@@H](C)/C=C1\CN2CCC[C@H]2[C@@](C)(O)[C@H]1O)[C@@H](O)[C@@H](C)O`, the Activity result is recorded as “Ranking” in assay [5] and 176% in assay [2].

For the compound `CCC[C@@H](C)/C=C1\CN2CCC[C@H]2[C@@](C)(O)[C@@H]1O`, the Activity result is reported as “Ranking” in assay [5] and 138% in assay [2].

On to `CC[C@H](O)/C(C)=C/C[C@@H](C)/C=C1\CN2CCC[C@H]2[C@@](C)(O)[C@@H]1O`, for which the Activity entry is reported as “Ranking” in assay [6] and 275% in assay [2].

Regarding `C/C(=C\C[C@@H](C)/C=C1\CN2CCC[C@H]2[C@@](C)(O)C1)[C@@H](O)[C@H](C)O`, the Activity entry in assay [5] is “Ranking”.

As to `CCC(OC)/C(C)=C/C[C@@H](C)/C=C1\CN2CCC[C@H]2[C@@](C)(O)C1` (stereo not given in full), the Activity result in assay [1] was “Ranking -”; in assay [3], 92%; in assay [4], 0.29 nM (mg of protein)-1; in assay [2], 118%.

As to `CCC[C@H](C)/C=C1\CN2CCC[C@H]2[C@@](C)(O)[C@H]1O`, the Activity result is “Ranking -” in assay [1] and 116% in assay [2].

As for `C/C(=C\C[C@@H](C)/C=C1\CN2CCC[C@H]2[C@@](C)(O)C1)[C@@H](O)[C@@H](C)O`, the Activity in assay [3] is reported as 150%; in assay [4], 3.05 nM (mg of protein)-1; in assay [2], 280%.

As to `CC[C@H](O)/C(C)=C/C[C@@H](C)/C=C1\CN2CCC[C@H]2[C@@](C)(O)C1`, the Activity entry in assay [5] is “Ranking”.

On to `C=CCCCC/C=C1\CN2CCC[C@H]2[C@@](C)(O)C1`, for which the results for the Activity entry in assay [1] and in assay [2] were “Ranking -” and 112%, respectively.

For `CC(O)CC[C@@H](C)/C=C1\CN2CCC[C@H]2[C@@](C)(O)C1` (stereo not given in full), the figures for the Activity entry in assay [5] and in assay [2] were “Ranking” and 129%, respectively.

Turning to `C[C@H](/C=C1\CN2CCC[C@H]2[C@@](C)(O)C1)CCO`, the Activity entry in assay [1] is “Ranking -”; in assay [2], 115%.

On to `C[C@]1(O)C/C(=C/CCCCCCO)CN2CCC[C@H]21`, for which the Activity entry in assay [1] is reported as “Ranking -”; in assay [2] it was 122%.

Regarding `C/C(=C\C[C@@H](C)/C=C1\CN2CCC[C@H]2[C@@](C)(O)[C@@H]1O)[C@@H](O)[C@@H](C)O`, the results for the Activity result in assay [6] and in assay [2] were “Ranking” and 304%, respectively.

For `C/C(=C\C[C@@H](C)/C=C1\CN2CCC[C@H]2[C@@](C)(O)C1)[C@H](O)[C@H](C)O`, the Activity entry is reported as “Ranking” in assay [5] and 129% in assay [2].

As for `CCCC[C@@H](C)/C=C1\CN2CCC[C@H]2[C@@](C)(O)C1`, the Activity result in assay [1] is “Ranking -”; in assay [2], 132%.

In the case of `CC[C@@H](O)/C(C)=C/C[C@@H](C)/C=C1\CN2CCC[C@H]2[C@@](C)(O)[C@@H]1O`, the Activity result is reported as “Ranking” in assay [5] and 137% in assay [2].

Turning to `C[C@@H](/C=C1\CN2CCC[C@H]2[C@@](C)(O)C1)CCOCc1ccccc1`, the Activity entry in assay [1] is on record as “Ranking -”; in assay [2] it was 102%.

On to `C/C(=C\C[C@H](C)/C=C1\CN2CCC[C@H]2[C@@](C)(O)C1)[C@@H](O)[C@@H](C)O`, for which the Activity entry is listed as “Ranking” in assay [5] and 110% in assay [2].

For the compound `CCC(=O)/C(C)=C/C[C@@H](C)/C=C1\CN2CCC[C@H]2[C@@](C)(O)C1`, the Activity entry is recorded as “Ranking -” in assay [1] and 109% in assay [2].

The record behind these values is ChEMBL document CHEMBL1124254, “Pumiliotoxin alkaloids: relationship of cardiotonic activity to sodium channel activity and phosphatidylinositol turnover” (1988).
